Screening data deposited in PubChem BioAssay by several laboratories.
Hits are enriched below; roughly 1.7% of the tested compounds scored in any of these assays.
TPT1 inh – C. albicans TPT1 enzyme inhibition; recombinant caTPT1, FP RNA substrate dephosphorylation; inhibition, % at 5 µM; 300,000 compounds, 0.81% hits;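 active = inhibition above the mean of all tested compounds plus 3 SD, set per screening campaign, cut at about 24% in these data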;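 note: plate controls were DMSO alone for no effect and ferristatin control at 100 nM for full effect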
IDE inh – cellular human IDE inhibition; P14735; HEK cells, FAbetaB cleavage, fluorescence polarization; inhibition, % at 5.59 µM; 320,000 compounds, 0.41% hits; AID 434962;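 active = percent inhibition above the average of all tested compounds plus 3 SD, set per screening campaign, cut at about 16% in these data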;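 note: IDE supplied by intact live HEK cells; FP after avidin binding of uncleaved biotin substrate so inhibition keeps polarization high; 0% = DMSO wells and 100% = 60 µM reference IDE inhibitor Ii1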
IDE act – boosts human insulin-degrading enzyme activity in HEK cells. FAbeta-B cleavage, fluorescence polarization; 0% vehicle, 100% cell-free pure enzyme wells. 340,000 compounds, 0.073% hits. P14735. activation, % at 5.96 µM;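 active = activation above the mean of all tested compounds plus 3 SD, set per screening campaign, cut at about 17% in these data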
Rpn11 block – Rpn11 (human) deubiquitinase inhibition. AID 588493. 360,000 compounds, 0.59% hits. human 26S proteasome, Ub4-pepOG fluorescence polarization; 20S core pre-blocked with epoxomicin. O00487. inhibition, % at 20 µM;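 active = inhibition at 20 µM, scaled to each plate's controls, above about 33%, limit read from the data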
Target sequence (O00487 whole entry, looked up): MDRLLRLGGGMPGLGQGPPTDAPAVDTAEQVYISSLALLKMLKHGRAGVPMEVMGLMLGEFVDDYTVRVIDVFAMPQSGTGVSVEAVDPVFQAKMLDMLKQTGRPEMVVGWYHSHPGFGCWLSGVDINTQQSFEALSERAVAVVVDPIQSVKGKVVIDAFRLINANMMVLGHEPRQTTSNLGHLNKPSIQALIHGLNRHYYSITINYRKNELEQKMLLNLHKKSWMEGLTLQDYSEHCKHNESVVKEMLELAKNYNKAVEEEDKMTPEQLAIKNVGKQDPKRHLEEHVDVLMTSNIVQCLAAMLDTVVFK
CSN deneddyl inh – CSN deneddylation inhibition. Q92905. Purified CSN, SCF-Nedd8-OG deneddylation, fluorescence polarization. inhibition, % at 12.5 µM. 360,000 compounds, 0.38% hits. AID 651999;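 active = pattern-corrected inhibition above about 35%, with an unprinted fluorescence ratio check between 0.5 and 1.5, limit read from the data, passing the limit was not always enough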;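 note: 0% = enzyme with substrate and 100% = substrate without enzyme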
Target sequence (Q92905 whole entry, looked up, one chain of several): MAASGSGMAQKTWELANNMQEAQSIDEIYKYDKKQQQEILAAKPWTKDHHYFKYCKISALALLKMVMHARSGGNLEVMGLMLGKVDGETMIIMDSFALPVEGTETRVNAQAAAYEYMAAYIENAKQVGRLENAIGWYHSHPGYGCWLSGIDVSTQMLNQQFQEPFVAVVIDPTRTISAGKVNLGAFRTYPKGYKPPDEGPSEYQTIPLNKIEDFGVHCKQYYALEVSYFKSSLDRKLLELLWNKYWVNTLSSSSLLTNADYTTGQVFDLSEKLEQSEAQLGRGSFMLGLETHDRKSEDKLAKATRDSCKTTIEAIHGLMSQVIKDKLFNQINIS
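Test system: Human Csn5 produced in HEK293T cells | Compound: 12.5 µM single point | Times: 90 min, room temperature | Signal: Fluorescence polarization readout | Read-out basis: % inhibition of substrate cleavage by Csn5 | Controls: no-enzyme wells high, enzyme-with-substrate wells low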
HNF4A DNA FP – change in binding of human HNF4 alpha to DNA | P41235 | HNF4a-FITC DNA binding, fluorescence polarization, 1 h | activity change, % at 10 µM | 360,000 compounds, 0.3% hits | AID 1224865; in the data active = activity change above about 30%, passing the limit was not always enough
TPT1 inh confirm – confirmation of Candida albicans TPT1 inhibitors | shares compounds with TPT1 inh | recombinant caTPT1, fluorescence polarization, RNase T1 coupled | inhibition, % at 5 µM | 2,400 compounds, 74% hits | AID 2149;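 active = inhibition above the primary screen limit, the mean inhibition of all tested compounds plus 3 SD, cut at about 25% in these data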
RNase T1 inh – RNase T1 inhibition in TPT1 counter-screen; shares compounds with TPT1 inh; RNase T1 cleavage, fluorescence polarization, 1536-well; inhibition, % at 5 µM; 2,400 compounds, 83% hits; AID 2153;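 active = inhibition above the solvent-only control well mean plus 3 SD, limit set per screening run, cut at about 23% in these data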;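 note: plate controls were DMSO wells with enzyme for no effect and wells without RNase T1 for full effect; inhibitors block cleavage so intact labeled substrate keeps polarization high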
An asterisk follows results filed as active.

O=C(O)c1ccc(/C=C/c2ccc3cccc(O)c3n2)cc1 was read as IDE act 0, Rpn11 block 9, CSN deneddyl inh 20 and HNF4A DNA FP -6.
For O=C(Nc1ccccc1)NC1CCN(Cc2ccccc2)CC1 the results were TPT1 inh 30*, IDE inh -8, IDE act 2, Rpn11 block -5, CSN deneddyl inh 3, HNF4A DNA FP 2, TPT1 inh confirm 2 and RNase T1 inh 7.
`O=C(N/N=C/c1cc(Br)cc(Br)c1O)c1cccc(N2CCCC2=O)c1` gave TPT1 inh 54*, IDE inh 0, IDE act 5, CSN deneddyl inh 0, HNF4A DNA FP 8, TPT1 inh confirm 68* and RNase T1 inh 73*.
Cc1ccc(OCC(=O)N2CCN(c3ccc([N+](=O)[O-])c(N4CCOCC4)c3)CC2)cc1 was read as TPT1 inh 31*, IDE inh 10, IDE act -1, Rpn11 block -9, CSN deneddyl inh -4, HNF4A DNA FP 1, TPT1 inh confirm 3 and RNase T1 inh 17.
O=C(Nc1ccc(C(F)(F)F)cc1)N1CCN(c2ccnc3cc(Cl)ccc23)CC1 was read as TPT1 inh -2, IDE inh 30*, Rpn11 block 5, CSN deneddyl inh -9 and HNF4A DNA FP 2.
For COc1ccc(CCN2C(=O)CCC2(C)c2nnnn2-c2c(C)cccc2C)cc1OC (stereo not given) the results were CSN deneddyl inh -3 and HNF4A DNA FP 3.
CCOc1cc(/C=C2\SC(=S)N(N3CCOCC3)C2=O)ccc1O was read as TPT1 inh 4, IDE inh 7, IDE act -4, Rpn11 block 2, CSN deneddyl inh -4 and HNF4A DNA FP 2.
`N#C/C(=C/c1ccc(-c2cc(C(=O)O)cc(C(=O)O)c2)o1)c1nc2ccccc2s1` gave TPT1 inh 141*, IDE inh 27*, TPT1 inh confirm 141* and RNase T1 inh 133*.
`O=C1NC(=Nc2ccccc2Cl)S/C1=C\c1cc([N+](=O)[O-])ccc1O` gave TPT1 inh 88*, IDE inh 4, IDE act -8, CSN deneddyl inh 108, HNF4A DNA FP 76*, TPT1 inh confirm 99* and RNase T1 inh 99*.
`COCCN(CCOC)Cc1c(O)ccc2c1O/C(=C\c1ccc(C)o1)C2=O` gave TPT1 inh 27*, IDE inh 4, IDE act -8, Rpn11 block 26, CSN deneddyl inh 10, HNF4A DNA FP 32, TPT1 inh confirm 34* and RNase T1 inh 46*.
`CC(=O)Nc1ccc(S(=O)(=O)Nc2nc3ccccc3nc2Nc2ccc3ccccc3c2)cc1` gave TPT1 inh 29*, IDE inh -2, IDE act -2, CSN deneddyl inh 45*, HNF4A DNA FP 27, TPT1 inh confirm 13 and RNase T1 inh 24*.
`CC(=O)/C(=N/Nc1ccccc1Cl)Sc1nnc(C(O)c2ccccc2)n1-c1ccccc1` (stereo not given) gave TPT1 inh 48*, IDE inh -1, IDE act 3, Rpn11 block -8, CSN deneddyl inh -6, HNF4A DNA FP 0, TPT1 inh confirm 6 and RNase T1 inh 6.
CC1(C)OC(=O)C(=Cc2ccc(-c3ccc(S(N)(=O)=O)cc3)o2)C(=O)O1 was read as TPT1 inh 28*, IDE inh 12, IDE act 4, Rpn11 block 15, CSN deneddyl inh 12, HNF4A DNA FP 10, TPT1 inh confirm 8 and RNase T1 inh 13.
CN(C)c1ccc(/C=C2\N=C(c3ccc(Cl)c([N+](=O)[O-])c3)NC2=O)cc1 was read as TPT1 inh 53*, IDE inh 10, IDE act 0, Rpn11 block 37, CSN deneddyl inh 19, HNF4A DNA FP 23, TPT1 inh confirm 86* and RNase T1 inh 94*.
`Cc1ccc(C=C2C=C(c3ccccc3)OC2=O)cc1` gave Rpn11 block 10, CSN deneddyl inh 4 and HNF4A DNA FP -1.
CC[C@]12c3[nH]c4cc(-c5ccco5)ccc4c3CCN1C(=O)[C@@H](CC(=O)NCC13CC4CC(CC(C4)C1)C3)C[C@@H]2C(=O)N1CCN(C(=O)C2CC2)CC1 was read as IDE act 1, Rpn11 block 26, CSN deneddyl inh 7 and HNF4A DNA FP 2.
`Clc1ccc(OCCn2ccnc2)cc1Cl` gave TPT1 inh 60*, IDE inh -2, IDE act 1, Rpn11 block 6, CSN deneddyl inh 3, HNF4A DNA FP 0, TPT1 inh confirm 6 and RNase T1 inh 8.
`O=[N+]([O-])C1C(c2ccccc2)C12c1ccccc1-c1ccccc12` (stereo not given) gave Rpn11 block -6, CSN deneddyl inh 3 and HNF4A DNA FP 3.
`O=C(Nc1cccc(C(F)(F)F)c1)C1CC(=O)N(Cc2ccco2)C1` (stereo not given) gave Rpn11 block 2, CSN deneddyl inh -1 and HNF4A DNA FP 0.
For Cn1cc(-c2ccccc2C(N)=O)c(=O)c2cc(Cl)ccc21 the results were TPT1 inh 2, IDE inh -2, IDE act -5, Rpn11 block 2, CSN deneddyl inh -5 and HNF4A DNA FP -6.
For Nc1nc(COC(=O)c2ccc3c(c2)OCCO3)nc(Nc2ccccc2)n1 the results were IDE inh -11, IDE act -6, Rpn11 block -2, CSN deneddyl inh -1 and HNF4A DNA FP -1.
Screening O=C1C(=Cc2ccc(Br)o2)C(=O)c2ccccc21 returned TPT1 inh 26*, IDE inh 2, IDE act 1, CSN deneddyl inh 50, HNF4A DNA FP -73, TPT1 inh confirm 26* and RNase T1 inh 28*.
`Oc1ccc(Nc2nc(-c3ccccc3)nc3ccccc23)cc1` gave TPT1 inh -3, IDE inh -13, IDE act 1, Rpn11 block -2, CSN deneddyl inh 0 and HNF4A DNA FP 1.
Cc1ccc(-c2nc(CN3CCCCC3c3cccc(F)c3)c(C)o2)o1 (stereo not given) was read as TPT1 inh 33*, IDE inh 4, IDE act 5, Rpn11 block 28, CSN deneddyl inh 9, HNF4A DNA FP 19, TPT1 inh confirm 23 and RNase T1 inh 30*.
COC(=O)c1cccc(Cn2c(Cl)c(/C=N/Nc3ccccc3C)sc2=O)c1 was read as TPT1 inh 29*, IDE inh 3, IDE act 3, Rpn11 block 34, CSN deneddyl inh 0, HNF4A DNA FP 14, TPT1 inh confirm 35* and RNase T1 inh 42*.
